To fix the notation:
B1: tRNA (parent)
chain: GUUCCGUUGGCGUAAUGGUAACGCGUCUCCCUCCUAAGGAGAAGACUGCGGGUUCGAGUCCCGUACGGAACG

This sample holds only a part of the variants without activity.

The variants in this data set derive from B1. Put plainly: yeast fitness relative to wild type (ratio to wild type); higher = fitter; tRNA-Arg(CCU), competitive growth, 37 C, YPD. The essentials: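 The tRNA-Arg(CCU) gene variants were made by chemical synthesis with a 3% per-site mutation rate at 69 sites and inserted at the native genomic locus of Saccharomyces cerevisiae. After pooling, the strains were competed in YPD at 37°C for 24 hours in six parallel replicates. Gene amplicons from the start population and each end population were read by 100-nucleotide paired-end sequencing, and Darwinian fitness relative to wild type was taken from genotype frequency changes. Genotypes needed ≥ 100 starting reads, and estimates < 0.5 were set to 0.5.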
In the case of C11U A45G G52A, the yeast fitness came to 0.63.

For the variant U26G U28A A43G C61U G67A, the yeast fitness was 0.599.

Take A20C G25C A40U: the yeast fitness amounted to 0.605.

Regarding G23A A45U G56A, the yeast fitness amounted to 0.727.

Take C31G C34G A45U G63C: the yeast fitness was no more than 0.5.

For U2G C4A C22U U28G A42U C49A, the yeast fitness is no more than 0.5.

As for C4G G10C C31U U53A, the yeast fitness was no more than 0.5.

Take U2C G51U G58C: the yeast fitness was 0.548.

In the case of C62A A65U, the yeast fitness worked out at 0.772.

For G23C A36G, the yeast fitness amounted to 0.625.

On to C24G G41A, for which the yeast fitness is 0.619.

As for C27A C49U C61A, the yeast fitness was no more than 0.5.

As for A20G U54C A70C, the yeast fitness was found to be 0.578.

As to C27G C62U A65U, the yeast fitness is 0.554.

As for C11G C27U C33U A65C G67A, the yeast fitness was no more than 0.5.

U3C A14U A37U: the yeast fitness is no more than 0.5.

Consider U8A G18C C24A U32C G52C G56A, for which the yeast fitness was no more than 0.5.

For the variant U3C G17C A40G C61U, the yeast fitness is no more than 0.5.

With G23A C31U A57U, the yeast fitness was no more than 0.5.

On to C11A G17C A36G G41C U53C C61A G68A, for which the yeast fitness was no more than 0.5.

With A15U U16C A40U U59A A70C, the yeast fitness is no more than 0.5.

Turning to A15C G18A C24G C55A, the yeast fitness is no more than 0.5.

Consider G10A G23A, for which the yeast fitness is 0.534.

With C11A C27G C61G, the yeast fitness was 0.52.

Regarding C60A A69G, the yeast fitness was determined as 0.56.

G10A A20G U35G A37G: the yeast fitness was no more than 0.5.

As for C11G A21U A42U, the yeast fitness is no more than 0.5.

Turning to U2A G6C G68C, the yeast fitness was no more than 0.5.

U28G C30G A40C A42U G51A: the yeast fitness was no more than 0.5.

C5G C55A A57U: the yeast fitness is 0.55.

Turning to U2A G6A C11G C49U U54C G58C, the yeast fitness is no more than 0.5.

Consider U16A C29G, for which the yeast fitness worked out at 0.669.

For C62G G63A, the yeast fitness worked out at 0.796.

On to G17U, for which the yeast fitness was 0.851.

For A21G C49G U59C, the yeast fitness is 0.583.

Regarding C4A G17A C62A, the yeast fitness is no more than 0.5.

For A14C C30A C31G U64A, the yeast fitness was found to be 0.584.

For C11U A45C G52C C61U, the yeast fitness was no more than 0.5.

Regarding U3C C31U A36U G39C, the yeast fitness was no more than 0.5.

For G12A C34G A37G G38A G50A, the yeast fitness was no more than 0.5.

As for A15C C22A, the yeast fitness turned out to be 0.697.

In the case of U13C C22A G23C C34U A36G A40U, the yeast fitness is no more than 0.5.

Consider U2A G50C G56A A57G, for which the yeast fitness was no more than 0.5.

Take C24U C49A G67A: the yeast fitness turned out to be 0.547.

As to C31U U35C A40G A65U, the yeast fitness was no more than 0.5.

On to C11A A43G A69U, for which the yeast fitness came out at 0.582.

For C4U A15U C30A A40G C66U A70G, the yeast fitness is no more than 0.5.

A42C G48A G50A C61G: the yeast fitness was found to be 0.553.

As to C4U C60G G63A, the yeast fitness came to 0.706.

Take C30A C33G A40G: the yeast fitness was no more than 0.5.

For the variant C5A C22U U35C C49U C66U, the yeast fitness was no more than 0.5.

With U35A C62U, the yeast fitness is 0.732.

Consider A15C C24U C66U, for which the yeast fitness is no more than 0.5.

With A36C C46U U53A, the yeast fitness worked out at 0.639.

As for G17A C34U U47A G68C, the yeast fitness was no more than 0.5.

On to C11A U28G C33A A42C, for which the yeast fitness was no more than 0.5.

As to C49G U54C, the yeast fitness is 1.01.

Regarding U3A C4G U8A C24G U53C G58A, the yeast fitness is no more than 0.5.

As to G48A C61U A65C, the yeast fitness is no more than 0.5.

G10A U16A C31A G51A: the yeast fitness worked out at 0.584.

Consider U8A G10A G39A, for which the yeast fitness was determined as 0.626.

In the case of C4G G25A C66A, the yeast fitness is no more than 0.5.

Take G6A U19A U53A: the yeast fitness is no more than 0.5.

A15C U47C A69U: the yeast fitness turned out to be 0.551.

Turning to G9C C29A, the yeast fitness was found to be 0.601.

For C4G U7A C22U, the yeast fitness is no more than 0.5.

As to U3A C4U C11A G44A, the yeast fitness was no more than 0.5.

Turning to C31G C34G A42C C66G, the yeast fitness is no more than 0.5.

As to C4G C22G C24U G41A, the yeast fitness was no more than 0.5.

In the case of A20U G44U A57U G58A C66G, the yeast fitness amounted to 0.518.

Regarding U16A A21C C30G A36G G51C G52A, the yeast fitness is no more than 0.5.

Turning to G6C U8A, the yeast fitness was found to be 0.674.

On to C5A G52A G56A G58C, for which the yeast fitness is no more than 0.5.

Consider C22G G48C G67C, for which the yeast fitness was no more than 0.5.

For C4U A43G G68C, the yeast fitness stood at 0.553.

Turning to C5A A14U A15C C24G U26A, the yeast fitness turned out to be 0.78.

For G12C A42G A70U, the yeast fitness was determined as 0.592.

For G6C C11U C27G G41C C61A, the yeast fitness was no more than 0.5.

As to C30G C33G C60G C62U, the yeast fitness was no more than 0.5.

Turning to U2C C4U C34A G58A, the yeast fitness is no more than 0.5.

Regarding G9A A21U, the yeast fitness amounted to 0.693.

Turning to C5U U16C, the yeast fitness worked out at 0.972.

Regarding U7C G17A C62U, the yeast fitness is no more than 0.5.

For the variant C4G A14C G48C A69U A70G, the yeast fitness was no more than 0.5.

Consider U13A A14U C22A G48C, for which the yeast fitness was no more than 0.5.

In the case of C5G C11A A20C C29U, the yeast fitness was no more than 0.5.

C5G A21G G41A: the yeast fitness stood at 0.503.

As for C22A G41A C46U C66U, the yeast fitness worked out at 0.716.

C34G C49A: the yeast fitness stood at 0.591.

Take U26C U59C: the yeast fitness was 0.793.

For A40U A42C C62U G68A, the yeast fitness was no more than 0.5.

As for U8C C11U C22G C55G G63C, the yeast fitness is no more than 0.5.

Turning to A21C C29G C33A A42C C62A, the yeast fitness is 0.52.

As for U3A C11A A20G G39A G51A U53A G63C, the yeast fitness is no more than 0.5.

G9U C11A C24G C30G: the yeast fitness was no more than 0.5.

As to C4U U8A C33U A36U A65C, the yeast fitness was no more than 0.5.

Consider U13C C31U G44C, for which the yeast fitness was determined as 0.844.

Turning to A14U U16G U19A A42G G52A, the yeast fitness was no more than 0.5.

With G12A C46A U47A, the yeast fitness was found to be 0.75.

Turning to G25A C31U A37C G52C, the yeast fitness is no more than 0.5.

For G44C A70U, the yeast fitness was determined as 0.959.

On to A14U G25A C30G C62G, for which the yeast fitness is no more than 0.5.

For the variant A14C U28A A42U U54A, the yeast fitness was no more than 0.5.

As to C33A C60G, the yeast fitness was determined as 0.613.

With C34U A43G C61A, the yeast fitness was no more than 0.5.

In the case of C5G U32A A70U, the yeast fitness was no more than 0.5.

For the variant G10A G18A A42C C61A, the yeast fitness was 0.858.

For the variant U3G U32C, the yeast fitness is 0.86.

Regarding G18A C31A G44A, the yeast fitness turned out to be 0.534.

For C34A A37G C66U, the yeast fitness is no more than 0.5.

In the case of C5G A20U C30U, the yeast fitness is no more than 0.5.

A20U C34U A42U: the yeast fitness was no more than 0.5.

With A36U G48C C66U, the yeast fitness is no more than 0.5.

Take U16A C22A G23C C34U A36G A40U: the yeast fitness is no more than 0.5.

Turning to G6A A20C G39C C60G C61G, the yeast fitness was no more than 0.5.

On to U13A C22U, for which the yeast fitness came to 0.859.

Turning to C11U C31G C46A G63C A65U, the yeast fitness was 0.531.

Turning to U2G C27U C46U, the yeast fitness was 0.999.

Turning to C4U G12A G39C G44A A57U, the yeast fitness was no more than 0.5.

Consider U28G G41C U64C, for which the yeast fitness stood at 0.521.

As to U16C C27U G63A A65G, the yeast fitness is no more than 0.5.

A45U C66A: the yeast fitness was 0.649.

As for U2C G12A G18C C33U A69C, the yeast fitness was 0.565.

With U16G A21U C34G A40U, the yeast fitness was found to be 0.624.

With C4U C22U A42C, the yeast fitness was no more than 0.5.

With G23A C29G A57G C66G, the yeast fitness is no more than 0.5.

Consider C46G U54A, for which the yeast fitness was 0.702.

Regarding G48A C61G C62U, the yeast fitness is no more than 0.5.

As for C11A C33A A40G A43G, the yeast fitness was no more than 0.5.

As to G25C C29G C33U G39U A57U, the yeast fitness is no more than 0.5.

U2A U16G: the yeast fitness stood at 1.03.

In the case of C11G C22G C66A A69U, the yeast fitness turned out to be 0.533.

Consider C29U G41U, for which the yeast fitness came to 0.769.

In the case of A15U A20C C46G G50C C61G, the yeast fitness was found to be 0.604.

Regarding G50A G68A, the yeast fitness turned out to be 0.915.

As for C24U C29G C31U U64A, the yeast fitness was no more than 0.5.

Turning to U8C G39C G68A, the yeast fitness was no more than 0.5.

As to U47C A57C, the yeast fitness came to 0.524.

G25C A57U: the yeast fitness was 0.659.

Turning to C5U G9A U54C C61G, the yeast fitness amounted to 0.673.

Take C24U C31G C60A U64C: the yeast fitness was no more than 0.5.

Turning to C5U A21U A57U C60A, the yeast fitness is no more than 0.5.

With U28C A42U A69U, the yeast fitness is 0.74.

Turning to G9A A14C C22G U54C C66U, the yeast fitness is no more than 0.5.

Regarding A20G A40U, the yeast fitness was 0.92.

Consider U8C A21U C34A A40C G67A, for which the yeast fitness is no more than 0.5.

As for C27G A42U U53C, the yeast fitness was no more than 0.5.

As for G12A U26A C30G C33U, the yeast fitness is no more than 0.5.

With C11G G12C, the yeast fitness is 0.7.

In the case of C11A A21G C33G A36U G44A U59C, the yeast fitness was no more than 0.5.

Regarding C4U C30A U53C A70C, the yeast fitness is no more than 0.5.

Regarding C5A U7C C49A A69C, the yeast fitness was no more than 0.5.

C22U U35C C55A C66U: the yeast fitness was no more than 0.5.

Regarding C11G C31U, the yeast fitness came out at 0.632.

With U3C U19G C27G C34A A42U, the yeast fitness is no more than 0.5.

C24U A45G A69U: the yeast fitness is 0.888.

As for U16A U35C A45G G56C, the yeast fitness was 0.602.

Take A21U U54A C61U: the yeast fitness was no more than 0.5.

As for C5A C33U G67A, the yeast fitness is 0.593.

Turning to C4A U16C G17A U32C, the yeast fitness was no more than 0.5.

With U2C C27G C46U, the yeast fitness turned out to be 0.705.

As to G6C A20C C66G, the yeast fitness was found to be 0.957.

Turning to C11U G18C A21G, the yeast fitness stood at 0.571.

As for A15U G25A C33G C62G, the yeast fitness was no more than 0.5.

Take C4A A20U A43U A57C: the yeast fitness was no more than 0.5.

Regarding G10A C11U A20G A40G C55G, the yeast fitness is no more than 0.5.

Turning to G48A C62G C66A, the yeast fitness is no more than 0.5.

(Values after the RNAGym collection of RNA variant scans (doi:10.1126/science.aae0568).)
